Laboratory results published in ChEMBL document CHEMBL1145814, “Antiretroviral activity of semisynthetic derivatives of glycopeptide antibiotics” (J Med Chem, 2003).
Values after ≈ are worked out from the molar mass of the structure shown.

What was measured:
Mus musculus [1] = species: Mus musculus; test: Effective concentration of compound required to protect C3H/3T3 embryo murine fibroblasts against the MSV induced transformation; assay type: functional, organism-based; conditions: Mus musculus, C3H/3T3
How it was run: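 Monolayer murine embryo fibroblast C3H/3T3 cultures were infected with Moloney murine sarcoma virus at 75 focus-forming units and cultured with test compound. Transformation was examined microscopically on day 6 postinfection. EC50 is the concentration protecting cells against MSV-induced transformation by 50%.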

[2] = test system: Human immunodeficiency virus 1; test: Effective concentration of compound required to protect human T-lymphocytic cells against the cytopathogenicity of HIV-1; assay type: functional, organism-based; conditions: Human immunodeficiency virus 1
CCRF-CEM = test: Inhibitory concentration against proliferation of human T-lymphocytic (CEM) cells; assay type: functional, cell-based; conditions: Homo sapiens, CCRF-CEM
How it was run: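 (5–7.5) × 10^4 cells per well were incubated with test compound at 37 °C in a humidified CO2 atmosphere. L1210 murine leukemia cells grew for 48 h, and CEM and Molt4/clone 8 human lymphocytes grew for 72 h. Cells were then counted with a Coulter counter. IC50 is the concentration inhibiting proliferation by 50%.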

Mus musculus [3] = species: Mus musculus; test: Minimal inhibitory concentration required to cause a microscopic detectable alteration of C3H/3T3 embryo murine fibroblast cell morphology; assay type: functional
How it was run: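 Uninfected C3H/3T3 murine embryo fibroblast cultures were exposed to test compound and checked microscopically for changes in cell morphology. The MIC is the concentration causing a microscopically detectable alteration of morphology.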

[4] = test system: Human immunodeficiency virus 2; test: Concentration required to protect human T-lymphocytic cells against the cytopathogenicity of HIV-2; assay type: functional, organism-based; conditions: Human immunodeficiency virus 2

Compound | EC50 [2] | IC50 (CCRF-CEM) | EC50 [4] | EC50 (Mus musculus [1]) | MIC (Mus musculus [3])
CN[C@H](CC(C)C)C(=O)N[C@H]1C(=O)N[C@@H](CC(N)=O)C(=O)N[C@H]2C(=O)N[C@H]3C(=O)N[C@H](C(=O)N[C@H](C(=O)NCc4ccc(-c5ccc(Cl)cc5)cc4)c4cc(O)cc(O)c4-c4cc3ccc4O)[C@H](O)c3ccc(c(Cl)c3)Oc3cc2cc(c3O[C@@H]2O[C@H](CO)[C@@H](O)[C@H](O)[C@H]2O[C@H]2C[C@](C)(N)C(O)[C@H](C)O2)Oc2ccc(cc2Cl)[C@H]1O (some centres not stated) [listing 1 of 2 here] | – | – | – | > 2 µM | –
NC1C(=O)NC2Cc3ccc(c(Cl)c3)Oc3cc4cc(c3O)Oc3ccc(cc3Cl)C(O)C3NC(=O)C(NC(=O)C4NC(=O)C(NC2=O)c2cc(O)cc(c2)Oc2cc1ccc2O)c1ccc(O)c(c1)-c1c(cc(O)c(CNC2C4CC5CC(C4)CC2C5)c1O)[C@H](C(=O)O)NC3=O (some centres not stated) | 25 µM | > 250 µM | 37 µM | 5.6 µM | 100 µM (≈ 136 µg/mL)
COC(=O)[C@@H]1NC(=O)C2NC(=O)C(NC(=O)C3NC(=O)C4NC(=O)C(NC(=O)C(N)c5ccc(O)c(c5)Oc5cc4cc(O)c5C)C(O)c4ccc(cc4)Oc4cc3cc(c4O)Oc3ccc(cc3)C2O)c2ccc(O)c(c2)-c2c(O)cc(O)cc21 (some centres not stated) | 25 µM | > 100 µM | > 50 µM | 19 µM | > 100 µM
CC(C)(C)OC(=O)NC1C(=O)NC2Cc3ccc(c(Cl)c3)Oc3cc4cc(c3O)Oc3ccc(cc3Cl)C(O)C3NC(=O)C(NC(=O)C4NC(=O)C(NC2=O)c2cc(O)cc(c2)Oc2cc1ccc2O)c1ccc(O)c(c1)-c1c(O)cc(O)cc1[C@H](C(=O)O)NC3=O (some centres not stated) | 13 µM | > 250 µM | 20 µM | 12 µM | > 100 µM
CCCCc1ccc(CNCc2c(O)cc3c(c2O)-c2cc(ccc2O)C2NC(=O)C4NC(=O)C5NC(=O)C(Cc6ccc(c(Cl)c6)Oc6cc4cc(c6O)Oc4ccc(cc4Cl)C(O)C(NC2=O)C(=O)N[C@H]3C(=O)O)NC(=O)C(NC(=O)OC(C)(C)C)c2ccc(O)c(c2)Oc2cc(O)cc5c2)cc1 (some centres not stated) | 20 µM | 60 µM | 8.3 µM | 7.6 µM | > 100 µM
CN[C@H](CC(C)C)C(=O)N[C@H]1C(=O)N[C@@H](CC(N)=O)C(=O)N[C@H]2C(=O)N[C@H]3C(=O)N[C@H](C(=O)N[C@H](C(=O)NCc4ccc(-c5ccc(Cl)cc5)cc4)c4cc(O)cc(O)c4-c4cc3ccc4O)[C@H](O)c3ccc(c(Cl)c3)Oc3cc2cc(c3O[C@@H]2O[C@H](CO)[C@@H](O)[C@H](O)[C@H]2O[C@H]2C[C@](C)(N)C(O)[C@H](C)O2)Oc2ccc(cc2Cl)[C@H]1O (some centres not stated) [listing 2 of 2 here] | – | – | – | – | 20 µM (≈ 33 µg/mL)
O=C(NC1C(=O)NC2Cc3ccc(c(Cl)c3)Oc3cc4cc(c3O)Oc3ccc(cc3Cl)C(O)C3NC(=O)C(NC(=O)C4NC(=O)C(NC2=O)c2cc(O)cc(c2)Oc2cc1ccc2O)c1ccc(O)c(c1)-c1c(O)cc(O)cc1[C@H](C(=O)O)NC3=O)OCc1ccccc1 (some centres not stated) | 12 µM | > 250 µM | 8 µM | 11 µM | > 100 µM
NC1Cc2ccc(c(Cl)c2)Oc2cc3cc(c2O)Oc2ccc(cc2Cl)C(O)C2NC(=O)C(NC(=O)C3NC(=O)C(c3cc(O)cc(Oc4cc(C5NC(=S)N(c6ccccc6)C5=O)ccc4O)c3)NC1=O)c1ccc(O)c(c1)-c1c(O)cc(O)cc1[C@H](C(=O)O)NC2=O (some centres not stated) | 15 µM | > 250 µM | 37 µM | 27 µM | > 100 µM
NC(=O)C[C@@H]1NC(=O)C(N)C(O)c2ccc(c(Cl)c2)Oc2cc3cc(c2O)Oc2ccc(cc2)C(O)C2NC(=O)C(NC(=O)C3NC1=O)c1ccc(O)c(c1)-c1c(O)cc(O)cc1[C@H](C(=O)O)NC2=O (some centres not stated) | 115 µM | > 250 µM | > 250 µM | > 100 µM | > 100 µM
CN[C@H](CC(C)C)C(=O)N[C@H]1C(=O)N[C@@H](CC(N)=O)C(=O)N[C@H]2C(=O)N[C@H]3C(=O)N[C@H](C(=O)N[C@H](C(=O)O)c4cc(O)cc(O)c4-c4cc3ccc4O)[C@H](O)c3ccc(c(Cl)c3)Oc3cc2cc(c3O[C@@H]2O[C@H](CO)[C@@H](O)[C@H](O)[C@H]2O[C@H]2C[C@](C)(NCc3ccc(-c4ccc(Cl)cc4)cc3)C(O)[C@H](C)O2)Oc2ccc(cc2Cl)[C@H]1O (some centres not stated) [listing 1 of 2 here] | – | – | – | 7.7 µM | –
CN[C@H](CC(C)C)C(=O)N[C@H]1C(=O)N[C@@H](CC(N)=O)C(=O)N[C@H]2C(=O)N[C@H]3C(=O)N[C@H](C(=O)N[C@H](C(=O)O)c4cc(O)cc(O)c4-c4cc3ccc4O)[C@H](O)c3ccc(c(Cl)c3)Oc3cc2cc(c3O[C@@H]2O[C@H](CO)[C@@H](O)[C@H](O)[C@H]2O[C@H]2C[C@](C)(NCc3ccc(-c4ccc(Cl)cc4)cc3)C(O)[C@H](C)O2)Oc2ccc(cc2Cl)[C@H]1O (some centres not stated) [listing 2 of 2 here] | – | – | – | – | > 25 µM

Further lines, with some results ahead:

EC50 [2] | IC50 (CCRF-CEM) | EC50 [4] | Compound | EC50 (Mus musculus [1]) | MIC (Mus musculus [3])
17 µM | 88 µM | 7.8 µM | CNC(=O)[C@@H]1NC(=O)C2NC(=O)C(NC(=O)C3NC(=O)C4NC(=O)C(Cc5ccc(c(Cl)c5)Oc5cc3cc(c5O)Oc3ccc(cc3Cl)C2O)NC(=O)C(NC(=O)OC23CC5CC(CC(C5)C2)C3)c2ccc(O)c(c2)Oc2cc(O)cc4c2)c2ccc(O)c(c2)-c2c(O)cc(O)cc21 (some centres not stated) | 8.7 µM | 100 µM (≈ 139 µg/mL)
13 µM | 229 µM | 17 µM | CNC(=O)[C@@H]1NC(=O)C2NC(=O)C(NC(=O)C3NC(=O)C4NC(=O)C(Cc5ccc(c(Cl)c5)Oc5cc3cc(c5O)Oc3ccc(cc3Cl)C2O)NC(=O)C(NC(=O)OC(C)(C)C)c2ccc(O)c(c2)Oc2cc(O)cc4c2)c2ccc(O)c(c2)-c2c(O)cc(O)cc21 (some centres not stated) | 11 µM | > 100 µM
2.6 µM | 21 µM | 5.8 µM | CCCCCCCCCCNC(=O)[C@@H]1NC(=O)C2NC(=O)C(NC(=O)C3NC(=O)C4NC(=O)C(Cc5ccc(c(Cl)c5)Oc5cc3cc(c5O)Oc3ccc(cc3Cl)C2O)NC(=O)C(N)c2ccc(O)c(c2)Oc2cc(O)cc4c2)c2ccc(O)c(c2)-c2c(O)cc(O)cc21 (some centres not stated) | – | –
22 µM | > 250 µM | 32 µM | NC1C(=O)NC2Cc3ccc(c(Cl)c3)Oc3cc4cc(c3O)Oc3ccc(cc3Cl)C(O)C(C(=O)O)NC(=O)C(c3ccc(O)c(-c5c(O)cc(O)cc5[C@@H](N)C(=O)O)c3)NC(=O)C4NC(=O)C(NC2=O)c2cc(O)cc(c2)Oc2cc1ccc2O (some centres not stated) | 14 µM | > 100 µM
17 µM | 114 µM | 15 µM | O=C(NC1C(=O)NC2Cc3ccc(c(Cl)c3)Oc3cc4cc(c3O)Oc3ccc(cc3Cl)C(O)C3NC(=O)C(NC(=O)C4NC(=O)C(NC2=O)c2cc(O)cc(c2)Oc2cc1ccc2O)c1ccc(O)c(c1)-c1c(O)cc(O)cc1[C@H](C(=O)O)NC3=O)OCC1c2ccccc2-c2ccccc21 (some centres not stated) | 10 µM | 100 µM (≈ 142 µg/mL)
6 µM | 220 µM | 8 µM | O=C1NC2C(=O)NC3C(=O)NC4C(=O)NC(C(=O)N[C@@H](C(=O)O)c5cc(O)cc(O)c5-c5cc4ccc5O)C(O)c4ccc(c(Cl)c4)Oc4cc3cc(c4O)Oc3ccc(cc3Cl)CC1NC(=O)C(/N=C(\S)Nc1ccccc1)c1ccc(O)c(c1)Oc1cc(O)cc2c1 (some centres not stated) | 7.5 µM | 100 µM (≈ 133 µg/mL)
2.5 µM | 60 µM | 6 µM | CCCCCCCCCCCCCCCCCCNCc1c(O)cc2c(c1O)-c1cc(ccc1O)C1NC(=O)C3NC(=O)C4NC(=O)C(Cc5ccc(c(Cl)c5)Oc5cc3cc(c5O)Oc3ccc(cc3Cl)C(O)C(NC1=O)C(=O)N[C@H]2C(=O)NC)NC(=O)C(N)c1ccc(O)c(c1)Oc1cc(O)cc4c1 (some centres not stated) | 4.7 µM | 100 µM (≈ 149 µg/mL)
3.5 µM | 81 µM | 22 µM | CCCCc1ccc(CNC2C(Oc3c4cc5cc3Oc3ccc(cc3Cl)C(O)C3NC(=O)C(NC(=O)C5NC(=O)C5NC(=O)C(Cc6ccc(cc6)O4)NC(=O)C(NC)c4ccc(O)c(c4)Oc4cc(O)c(Cl)c5c4)c4ccc(O)c(c4)-c4c(cc(O)c(CN5CCN(Cc6ccc(-c7ccccc7)cc6)CC5)c4O)[C@H](C(=O)O)NC3=O)OC(C(=O)O)C(O)C2O)cc1 (some centres not stated) | 6.9 µM | > 20 µM
> 50 µM | > 100 µM | > 250 µM | COC(=O)[C@H]1NC(=O)C2NC(=O)C(NC(=O)[C@@H]3NC(=O)[C@H]4NC(=O)[C@H](NC(=O)[C@H](N)c5ccc(O)c(c5)Oc5cc4cc(O)c5C)[C@H](O)c4ccc(cc4)Oc4cc3cc(c4O)Oc3ccc(cc3)[C@H]2O[C@@H]2C[C@@H](N)[C@@H](O)[C@@H](C)O2)c2ccc(O)c(c2)-c2c(O)cc(O)cc21 | 52 µM | > 100 µM
17 µM | > 250 µM | 17 µM | COC(=O)[C@@H]1NC(=O)C2NC(=O)C(NC(=O)C(NC(=O)OC(C)(C)C)c3cc(Oc4ccc(CC(NC(=O)OCc5ccccc5)C(=O)O)cc4Cl)c(O)c(c3)Oc3ccc(cc3Cl)C2O)c2ccc(O)c(c2)-c2c(O)cc(O)cc21 (some centres not stated) | 87 µM | > 100 µM
22 µM | > 250 µM | 40 µM | NC(=O)CC1NC(=O)C(N)C(O)c2ccc(c(Cl)c2)Oc2cc3cc(c2O)Oc2ccc(cc2)C(O)C2NC(=O)C(NC(=O)C3NC1=O)c1ccc(O)c(c1)-c1c(cc(O)c(CNC3C4CC5CC(C4)CC3C5)c1O)[C@H](C(=O)O)NC2=O (some centres not stated) | 47 µM | > 100 µM
4.5 µM | > 100 µM | 4.5 µM | CC(C)CC(C(=O)NC1C(=O)NC(CC(N)=O)C(=O)NC2C(=O)NC3C(=O)NC(C(=O)N[C@@H](C(=O)O)c4cc(O)c(CN5CCN(Cc6ccc(-c7ccccc7)cc6)CC5)c(O)c4-c4cc3ccc4O)C(O)c3ccc(cc3)Oc3cc2cc(c3O)Oc2ccc(cc2Cl)C1O)N(C)C(=O)OC(C)(C)C (some centres not stated) | 8.4 µM | > 100 µM
